Results as given in ChEMBL document CHEMBL5058577, “EUbOPEN Chemogenomics Library 2 (Multiplex)” (2022).

Test system: HEK-293T
Assay: Multiplex assay against HEK293T
Type: toxicity, cell-based
Details: human
Summary of the method: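 Hoechst33342, BioTracker Green Microtubule Cytoskeleton Dye, MitoTracker Red and Annexin V Alexa Fluor 680 were added to live cells at seeding, and imaging on a CQ1 microscope at 37°C and 5% CO2 followed compound addition. Gating by CellPathfinder machine learning separated cells into Hoechst high-intensity objects or normal cells, then normal cells into healthy, pyknosed or fragmented nuclei, then pyknosed cells into mitotic or apoptotic. Per cents of healthy-nucleus cells are reported for the tubulin, mitochondrial-mass and membrane-permeability phenotypes.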

[1] = 12 h, 1 µM, compound concentration 1 uM, replicate 1
[2] = 12 h, 1 µM, compound concentration 1 uM, replicate 2
[3] = 12 h, 10 µM, compound concentration 10 uM, replicate 1
[4] = 12 h, 10 µM, compound concentration 10 uM, replicate 2
[5] = 24 h, 1 µM, compound concentration 1 uM, replicate 1
[6] = 24 h, 1 µM, compound concentration 1 uM, replicate 2
[7] = 24 h, 10 µM, compound concentration 10 uM, replicate 1
[8] = 24 h, 10 µM, compound concentration 10 uM, replicate 2
[9] = 48 h, 1 µM, compound concentration 1 uM, replicate 1
[10] = 48 h, 1 µM, compound concentration 1 uM, replicate 2
[11] = 48 h, 10 µM, compound concentration 10 uM, replicate 1
[12] = 48 h, 10 µM, compound concentration 10 uM, replicate 2

With `O=C(O)c1cc2ccccc2c(Cc2c(O)c(C(=O)O)cc3ccccc23)c1O` [PAMOIC ACID] the “Population Apoptotic (%)” value [1] was 30%, the “Population Fragmented Nuclei (%)” value [1] was 9% and the “Population Healthy Nuclei (%)” value [1] was 77%. For the same molecule, the “Population Hoechst High Intensity Objects (%)” value [1] was 7%, the “Population Membrane Permeable-Phenotype (%)” value [1] was 0% and the “Population Mitochondria Different-Phenotype (%)” value [1] was 38%. For the same molecule, the “Population Mitotic Cells (%)” value [1] was 69%, the “Population Normal (%)” value [1] was 92% and the “Population Pyknosed Nuclei (%)” value [1] was 12%. The “Population Tubulin-Different-Phenotype (%)” value [1] was 23%, the “Total Cell Count” value [1] was 432 and the “Population Apoptotic (%)” value [2] was 58%. The “Population Fragmented Nuclei (%)” value [2] was 7%, the “Population Hoechst High Intensity Objects (%)” value [2] was 6% and the “Population Mitochondria Different-Phenotype (%)” value [2] was 60%. For the same molecule, the “Population Mitotic Cells (%)” value [2] was 41%, the “Population Normal (%)” value [2] was 93% and the “Population Pyknosed Nuclei (%)” value [2] was 15%. The “Population Tubulin-Different-Phenotype (%)” value [2] was 21%, the “Total Cell Count” value [2] was 303 and the “Population Apoptotic (%)” value [3] was 34%. The “Population Fragmented Nuclei (%)” value [3] was 8%, the “Population Healthy Nuclei (%)” value [3] was 79% and the “Population Hoechst High Intensity Objects (%)” value [3] was 8%. The “Population Membrane Permeable-Phenotype (%)” value [3] was 0%, the “Population Mitochondria Different-Phenotype (%)” value [3] was 44% and the “Population Mitotic Cells (%)” value [3] was 65%. The “Population Normal (%)” value [3] was 91%, the “Population Pyknosed Nuclei (%)” value [3] was 12% and the “Population Tubulin-Different-Phenotype (%)” value [3] was 34%. For the same molecule, the “Total Cell Count” value [3] was 446, the “Population Apoptotic (%)” value [4] was 52% and the “Population Fragmented Nuclei (%)” value [4] was 4%. The “Population Healthy Nuclei (%)” value [4] was 81%, the “Population Mitochondria Different-Phenotype (%)” value [4] was 55% and the “Population Mitotic Cells (%)” value [4] was 47%. For the same molecule, the “Population Pyknosed Nuclei (%)” value [4] was 13%, the “Population Tubulin-Different-Phenotype (%)” value [4] was 26% and the “Total Cell Count” value [4] was 275. The “Population Apoptotic (%)” value [5] was 29%, the “Population Fragmented Nuclei (%)” value [5] was 8% and the “Population Healthy Nuclei (%)” value [5] was 78%. For the same molecule, the “Population Hoechst High Intensity Objects (%)” value [5] was 6%, the “Population Membrane Permeable-Phenotype (%)” value [5] was 1% and the “Population Mitochondria Different-Phenotype (%)” value [5] was 22%. The “Population Mitotic Cells (%)” value [5] was 70%, the “Population Normal (%)” value [5] was 93% and the “Population Pyknosed Nuclei (%)” value [5] was 12%. The “Population Tubulin-Different-Phenotype (%)” value [5] was 16%, the “Total Cell Count” value [5] was 559 and the “Population Apoptotic (%)” value [6] was 40%. For the same molecule, the “Population Fragmented Nuclei (%)” value [6] was 5%, the “Population Healthy Nuclei (%)” value [6] was 86% and the “Population Membrane Permeable-Phenotype (%)” value [6] was 0%. The “Population Mitochondria Different-Phenotype (%)” value [6] was 39%, the “Population Mitotic Cells (%)” value [6] was 59% and the “Population Pyknosed Nuclei (%)” value [6] was 7%. For the same molecule, the “Total Cell Count” value [6] was 378, the “Population Apoptotic (%)” value [7] was 29% and the “Population Fragmented Nuclei (%)” value [7] was 9%. For the same molecule, the “Population Healthy Nuclei (%)” value [7] was 75%, the “Population Hoechst High Intensity Objects (%)” value [7] was 5% and the “Population Membrane Permeable-Phenotype (%)” value [7] was 0%. The “Population Mitochondria Different-Phenotype (%)” value [7] was 27%, the “Population Mitotic Cells (%)” value [7] was 70% and the “Population Normal (%)” value [7] was 94%. The “Population Pyknosed Nuclei (%)” value [7] was 14%, the “Population Tubulin-Different-Phenotype (%)” value [7] was 22% and the “Total Cell Count” value [7] was 592. For the same molecule, the “Population Apoptotic (%)” value [8] was 41%, the “Population Fragmented Nuclei (%)” value [8] was 5% and the “Population Healthy Nuclei (%)” value [8] was 79%. The “Population Hoechst High Intensity Objects (%)” value [8] was 7%, the “Population Mitochondria Different-Phenotype (%)” value [8] was 43% and the “Population Mitotic Cells (%)” value [8] was 58%. The “Population Normal (%)” value [8] was 92%, the “Population Pyknosed Nuclei (%)” value [8] was 15% and the “Population Tubulin-Different-Phenotype (%)” value [8] was 18%. The “Total Cell Count” value [8] was 365, the “Population Apoptotic (%)” value [9] was 18% and the “Population Fragmented Nuclei (%)” value [9] was 11%. For the same molecule, the “Population Healthy Nuclei (%)” value [9] was 81%, the “Population Hoechst High Intensity Objects (%)” value [9] was 2% and the “Population Membrane Permeable-Phenotype (%)” value [9] was 1%. The “Population Mitochondria Different-Phenotype (%)” value [9] was 13%, the “Population Mitotic Cells (%)” value [9] was 81% and the “Population Normal (%)” value [9] was 97%. For the same molecule, the “Population Pyknosed Nuclei (%)” value [9] was 7%, the “Population Tubulin-Different-Phenotype (%)” value [9] was 10% and the “Total Cell Count” value [9] was 998. The “Population Apoptotic (%)” value [10] was 48%, the “Population Fragmented Nuclei (%)” value [10] was 8% and the “Population Healthy Nuclei (%)” value [10] was 84%. The “Population Hoechst High Intensity Objects (%)” value [10] was 7%, the “Population Membrane Permeable-Phenotype (%)” value [10] was 0% and the “Population Mitochondria Different-Phenotype (%)” value [10] was 27%. For the same molecule, the “Population Mitotic Cells (%)” value [10] was 51%, the “Population Normal (%)” value [10] was 92% and the “Population Pyknosed Nuclei (%)” value [10] was 6%. For the same molecule, the “Population Tubulin-Different-Phenotype (%)” value [10] was 11%, the “Total Cell Count” value [10] was 494 and the “Population Apoptotic (%)” value [11] was 24%. The “Population Fragmented Nuclei (%)” value [11] was 13%, the “Population Healthy Nuclei (%)” value [11] was 79% and the “Population Hoechst High Intensity Objects (%)” value [11] was 3%. The “Population Membrane Permeable-Phenotype (%)” value [11] was 0%, the “Population Mitochondria Different-Phenotype (%)” value [11] was 18% and the “Population Mitotic Cells (%)” value [11] was 75%. The “Population Normal (%)” value [11] was 96%, the “Population Pyknosed Nuclei (%)” value [11] was 7% and the “Population Tubulin-Different-Phenotype (%)” value [11] was 10%. The “Total Cell Count” value [11] was 879, the “Population Apoptotic (%)” value [12] was 36% and the “Population Fragmented Nuclei (%)” value [12] was 11%. For the same molecule, the “Population Healthy Nuclei (%)” value [12] was 82%, the “Population Hoechst High Intensity Objects (%)” value [12] was 7% and the “Population Mitochondria Different-Phenotype (%)” value [12] was 27%. The “Population Mitotic Cells (%)” value [12] was 64%, the “Population Normal (%)” value [12] was 92% and the “Population Pyknosed Nuclei (%)” value [12] was 5%. For the same molecule, the “Population Tubulin-Different-Phenotype (%)” value [12] was 12% and the “Total Cell Count” value [12] was 517.
